Results collected from several papers.
Compare with care: the assays were run in different laboratories.
NEU1: Sialidase-1 (NEU1, Homo sapiens, UniProt Q99519)
CTSL: Procathepsin L (CTSL, Homo sapiens, UniProt P07711)
P4HB: Protein disulfide-isomerase (P4HB, Homo sapiens, UniProt P07237)

The IC50 of `CC(C)(C)CC(=O)N[C@H]1[C@H]([C@H](O)[C@H](O)CO)OC(C(=O)O)=C[C@@H]1O` is reported as 160 µM (NEU1; enzyme activity; inhibitor).
The IC50 of `OB1OCc2cc(F)ccc21` is reported as 19.6 µM (blaNDM-5 (Escherichia coli, UniProt G3K399); enzyme activity; inhibitor).
The Ki of `CS(=O)(=O)N[C@@H](CCC(N)=O)C(=O)N[C@@H](Cc1ccccc1)C(=O)N[C@@H](CCCNC(=N)N)C(=O)c1nccs1` is reported as over 10 µM (CTSL; cell-free assay).
The IC50 of `O=C(O)C1=C[C@H](O)[C@@H](n2cc(-c3ccc(-c4ccccc4)cc3)nn2)[C@H]([C@H](O)[C@H](O)CO)O1` is reported as over 500 µM (NEU1; enzyme activity; inhibitor).
`O=C(O)c1cc(O)c(O)c(O)c1` gave an IC50 of over 500 µM (P4HB; enzyme activity; inhibitor; fluorescence).
`[Cl][Cd][Cl]` has an IC50 of 4.2 µM (Voltage-dependent P/Q-type calcium channel subunit alpha-1A (Homo sapiens, UniProt O00555); ion current; inhibitor; patch clamp).
For `O=C(O[C@@H]1Cc2c(O)cc(O)cc2O[C@H]1c1ccc(O)c(O)c1)c1cc(O)c(O)c(O)c1`, the IC50 was over 20 µM (P4HB; enzyme activity; inhibitor; fluorescence).
The Ki of `COCCC(=O)N[C@@H](CCC(N)=O)C(=O)N[C@@H](Cc1ccccc1)C(=O)N[C@@H](CCCNC(=N)N)C(=O)c1nc2ccccc2s1` is reported as over 10 µM (CTSL; cell-free assay).
